Values joined by “and” are separate entries in the source; they are usually repeats but may differ in a detail not shown here. Equal entries are not always repeated. Active and inactive are the calls of the source.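 Rule for the calls: active = compounds that lower cell viability with a fitted AC50 at most ten times their top valid dose; inconclusive = flat fit showing 30 to 70 percent loss, or poor fit; inactive = the rest.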
Legend:
[1] = toxicity in U2OS HRE-luc cells, iron medium, dose response, cytotoxicity control for HIF pathway activator project, iron-supplemented medium, dry powder (AID 504331); conditions: U2OS HRE-luc cells viability, CellTiter-Glo luminescence; at 38 µM (top of the series)
Method in brief: (§1)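 Assay system – U2OS HRE-luciferase reporter cells · Input – 6,000 cells/well · Medium – phenol red-free DMEM, 10% FBS, 50 µM final ferric nitrate · Timing – cells plated 24 h before dosing, 24 h compound exposure at 37 °C · Technique – CellTiter-Glo luminescence for cell viability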

[2] = test system: U2OS HRE-luc cells viability, CellTiter-Glo luminescence; test: as above
Method in brief: as §1

Row | Compound | activity change, negative = cytotoxicity [1] | AC50 [2]
1 | c1ccc(-c2nnc(-c3ccccn3)nc2NCCCN2CCOCC2)cc1 | 9.59% (inactive) | –
2 | Oc1ccc(CN2CCC3CCCCC3C2)c2cccnc12 (centres undefined) | – | 22.5 µM
3 | c1ccc(-c2nnc(-c3ccccn3)nc2NCCN2CCOCC2)cc1 | -5.86% (inactive) | –
4 | CC(C)(C)CCNc1nc(-c2ccccn2)nnc1-c1ccccc1 | -21.1% (inactive) | –
5 | O=C(NCc1ccccc1)c1cc(-c2ccccc2)on1 | 6.28% (inactive) | –
6 | O=C(NCCCO)c1cc(-c2ccccc2)on1 | -4.34% (inactive) | –
7 | c1ccc(-c2nnc(-c3ccccn3)nc2NCC2CC2)cc1 | 4.24% (inactive) | –
8 | O=C(Nc1nc(-c2ccccc2)cs1)c1cc(-c2ccccc2)on1 | 8.59% (inactive) | –
9 | O=C(Nc1cnc2ccccc2c1)c1cc(-c2ccccc2)on1 | -0.953% (inactive) | –
10 | Cc1cccc(CNc2nc(-c3ccccn3)nnc2-c2ccccc2)c1 | -8.02% (inactive) | –
11 | C=CCNc1nc(-c2ccccn2)nnc1-c1ccccc1 | 6.06% (inactive) | –
12 | c1ccc(-c2nnc(-c3ccccn3)nc2N2CCC(N3CCOCC3)CC2)cc1 | 5.36% (inactive) | –
13 | O=C(c1cc(-c2ccccc2)on1)N1CCC(N2CCCC2)CC1 | -1.03% (inactive) | –
14 | O=C(Nc1nc2ccccc2s1)c1cc(-c2ccccc2)on1 | 11.3% (inactive) | –
15 | O=C(NC1CCc2ccccc2C1)c1cc(-c2ccccc2)on1 (centres undefined) | – | > 38 µM (inactive)
16 | Oc1ccc(CNC2CCc3ccccc32)c2cccnc12 (centres undefined) | – | 35.7 µM
17 | Oc1ccc(CN2CCc3ccccc3C2)c2cccnc12 | – | 23.3 µM and 24.6 µM
18 | CCCCNC(=O)c1cc(-c2ccccc2)on1 | 5.24% (inactive) | –
19 | Cc1cccc(CNC(=O)c2cc(-c3ccccc3)on2)c1 | -4.42% (inactive) | –
20 | O=C(Nc1cn2ccccc2n1)c1cc(-c2ccccc2)on1 | 15.5% (inactive) | –
21 | c1ccc(-c2cccc(CNc3nc(-c4ccccn4)nnc3-c3ccccc3)c2)cc1 | -2.48% (inactive) | –
22 | O=C(c1cc(-c2ccccc2)on1)N1CCc2cccnc21 | -7.82% (inactive) | –
23 | c1ccc(-c2nnc(-c3ccccn3)nc2N2CCC(C3CCCCC3)C2)cc1 (centres undefined) | 0.423% (inactive) | –

Row | Compound | activity change, negative = cytotoxicity [1] | AC50 [2]
24 | Cc1ccc(NC(=O)c2cc(-c3ccccc3)on2)cn1 | -4.1% (inactive) | –
25 | CN1CCN(C(=O)c2cc(-c3ccccc3)on2)CC1 | 2.12% (inactive) | –
26 | O=C(NCCN1CCOCC1)c1cc(-c2ccccc2)on1 | 12.9% (inactive) | –
27 | c1ccc(-c2nnc(-c3ccccn3)nc2NCc2ccccn2)cc1 | – | > 38 µM (inactive)
28 | c1ccc(-c2nnc(-c3ccccn3)nc2NCc2cccnc2)cc1 | 17% (inactive) | –
29 | O=C(c1cc(-c2ccccc2)on1)N1CCC(N2CCOCC2)CC1 | 5.61% (inactive) | –
30 | N#CC1(c2ccccc2)CCN(Cc2ccc(O)c3ncccc23)CC1 | 10.7% (inactive) | –
31 | O=C(NCCCCO)c1cc(-c2ccccc2)on1 | 1.09% (inactive) | –
32 | CC(C)(C)CCNC(=O)c1cc(-c2ccccc2)on1 | -4% (inactive) | –
33 | c1ccc(-c2nnc(-c3ccccn3)nc2NCCc2ccccn2)cc1 | -1.62% (inactive) | –
34 | O=C(NCCN1CCCCC1)c1cc(-c2ccccc2)on1 | 14% (inactive) | –
35 | O=C(NCC1CC1)c1cc(-c2ccccc2)on1 | 20.9% (inactive) | –
36 | O=C(NCC1CCCCC1)c1cc(-c2ccccc2)on1 | -8.74% (inactive) | –
37 | c1ccc(-c2nnc(-c3ccccn3)nc2N2CCN(c3ccncc3)CC2)cc1 | 7.73% (inactive) | –
38 | O=C(c1cc(-c2ccccc2)on1)N1CCC(CO)CC1 | 7.47% (inactive) | –
39 | Cc1ccccc1CNc1nc(-c2ccccn2)nnc1-c1ccccc1 | -20% (inactive) | –
40 | CC1CN(Cc2ccc(O)c3ncccc23)CC(C)O1 (centres undefined) | – | 15.6 µM
41 | O=C(Nc1ncc(-c2ccccc2)o1)c1cc(-c2ccccc2)on1 | 1.13% (inactive) | –
42 | O=C(NC1Cc2ccccc2C1)c1cc(-c2ccccc2)on1 | -12.2% (inactive) | –
43 | Cn1c(NC(=O)c2cc(-c3ccccc3)on2)nc2ccccc21 | 15.8% (inactive) | –
44 | Oc1ccc(CNC2Cc3ccccc3C2)c2cccnc12 | – | 22.5 µM
45 | OCC1CCN(Cc2ccc(O)c3ncccc23)CC1 | – | 2.54 µM
46 | CN(C)CCNC(=O)c1cc(-c2ccccc2)on1 | 11% (inactive) | –

Row | Compound | activity change, negative = cytotoxicity [1] | AC50 [2]
47 | Cc1ccc(CNC(=O)c2cc(-c3ccccc3)on2)cc1 | -12.1% (inactive) | –
48 | c1ccc(-c2nnc(Nc3nc(-c4ccccn4)nnc3-c3ccccc3)s2)cc1 | 5.32% (inactive) | –
49 | Cn1c(-c2ccccc2)cnc1NC(=O)c1cc(-c2ccccc2)on1 | -7.51% (inactive) | –
50 | c1ccc(-c2nnc(-c3ccccn3)nc2NCC2CCOCC2)cc1 | 5.99% (inactive) | –
51 | O=C(Nc1nnc(-c2ccccc2)s1)c1cc(-c2ccccc2)on1 | 13.2% (inactive) | –
52 | c1ccc(-c2csc(Nc3nc(-c4ccccn4)nnc3-c3ccccc3)n2)cc1 | – | > 38 µM (inactive)
53 | c1ccc(CNc2nc(-c3ccccn3)nnc2-c2ccccc2)cc1 | 0.83% (inactive) | –
54 | CN(C)c1nc(-c2ccccn2)nnc1-c1ccccc1 | 13.9% (inactive) | –
55 | Cc1cccc(NC(=O)c2cc(-c3ccccc3)on2)n1 | -3.67% (inactive) | –
56 | c1ccc(-c2nnc(-c3ccccn3)nc2N2CCC(c3ccccc3)C2)cc1 (centres undefined) | – | 13.6 µM
57 | OCCCNc1nc(-c2ccccn2)nnc1-c1ccccc1 | 12.8% (inactive) | –
58 | O=C(Nc1ccc2ccccc2n1)c1cc(-c2ccccc2)on1 | 13% (inactive) | –
59 | Cc1ccccc1CNC(=O)c1cc(-c2ccccc2)on1 | 4.84% (inactive) | –
60 | Cn1c(-c2ccccc2)cnc1Nc1nc(-c2ccccn2)nnc1-c1ccccc1 | – | > 38 µM (inactive)
61 | COc1ccccc1N1CCN(Cc2ccc(O)c3ncccc23)CC1 | – | 33.2 µM
62 | C[C@@H](Nc1nc(-c2ccccn2)nnc1-c1ccccc1)C1CCCCC1 | – | 32 µM
63 | CN1CCN(c2nc(-c3ccccn3)nnc2-c2ccccc2)CC1 | -22.1% (inactive) | –
64 | CC(C)(C)OC(=O)N1CCN(Cc2ccc(O)c3ncccc23)CC1 | 8.63% (inactive) | –
65 | O=C(c1cc(-c2ccccc2)on1)N1CCN(c2ccncc2)CC1 | – | > 38 µM (inactive)
66 | O=C(Nc1ncc2ccccc2n1)c1cc(-c2ccccc2)on1 | -12.2% (inactive) | –
67 | O=C(NCCCn1ccnc1)c1cc(-c2ccccc2)on1 | -7.58% (inactive) | –
68 | Oc1ccc(CN2CCC(Cc3ccccc3)CC2)c2cccnc12 | -1.73% (inactive) | –
69 | O=C(NCCCN1CCOCC1)c1cc(-c2ccccc2)on1 | 11% (inactive) | –
